Assay results as given in paper PMC4138289 (Nature chemical biology, 2014).

Assays:
mouse spleen proteomes = assay: in vivo proteome reactivity, gel-based ABPP of mouse spleen; settings: mice, 10 or 20 mg/kg, i.p., 1 hr
Procedure, shortened: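 C57BL/6 mice dosed i.p. in saline/EtOH/DMSO/Cremophor EL 17:1:1:1 (10 μL g−1). Inhibitor (20 mg/kg) or vehicle for 1 hr, then probe (10 or 20 mg/kg) for 1 hr; isoflurane, cervical dislocation. Tissues were DPBS-washed and bead-homogenized, spun at 1,500 × g, then 100,000 × g for 45 min (membrane/cytosolic) and set to 2 mg/mL. Rhodamine-azide click, SDS-PAGE, in-gel fluorescence.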

[1] = tested on: proteomes of cancer cell lines; assay: in situ proteomic reactivity by gel-based ABPP in cancer cells; assay type: cell-based, human; settings: in situ treatment with 1 μM probe, cancer cells (SW620 and others)
[2] = cytotoxicity, Sulforhodamine B assay, EGFR-independent cell lines; assay type: cell-based; settings: human (MDA-MB-435S, SW620), mouse (NIH3T3)
[3] = time course of compound concentrations in A431 cells; assay type: in vitro ADME, human; settings: relative cellular concentrations

For `C#Cc1cccc(Oc2ccc(-c3nn([C@@H]4CCCN(C(=O)C=C)C4)c4ncnc(N)c34)cc2)c1` [Probe 4], the “in vivo proteomic reactivity” value (mouse spleen proteomes) was “higher proteomic reactivity than probe 6”.
With `C#CCOc1cc2ncnc(Nc3ccc(F)c(Cl)c3)c2cc1NC(=O)CCCN(C)C` [Probe 13] the time-dependent proteomic reactivity [1] was “Negligible time-dependent proteomic reactivity”.
For `CN(C)C/C=C/C(=O)Nc1cc2c(Nc3ccc(F)c(Cl)c3)ncnc2cc1O[C@H]1CCOC1` [afatinib, reference compound], the IC50 at 72 h [2] was 0.7 to 2.2 µM and the “stability / accumulation of compound in cells” value [3] was “more prolonged accumulation in cells”.
